CHRM4 agonist = CHRM4 agonism in calcium assay | CHO-K1 hM4/Gqi5, Fluo-8 calcium fluorescence; vehicle 0%, full acetylcholine response 100% | 360,000 tested, 0.14% active | AID 624127 | activation, % at 3 µM;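 active = activation above the run mean over all test wells plus 3 SD, cut at about 32% in these data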;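 note: peak over basal fluorescence ratio per well then scaled between controls; 0% = DMSO wells and 100% = acetylcholine at EC100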
Target sequence (P08173 whole entry, looked up): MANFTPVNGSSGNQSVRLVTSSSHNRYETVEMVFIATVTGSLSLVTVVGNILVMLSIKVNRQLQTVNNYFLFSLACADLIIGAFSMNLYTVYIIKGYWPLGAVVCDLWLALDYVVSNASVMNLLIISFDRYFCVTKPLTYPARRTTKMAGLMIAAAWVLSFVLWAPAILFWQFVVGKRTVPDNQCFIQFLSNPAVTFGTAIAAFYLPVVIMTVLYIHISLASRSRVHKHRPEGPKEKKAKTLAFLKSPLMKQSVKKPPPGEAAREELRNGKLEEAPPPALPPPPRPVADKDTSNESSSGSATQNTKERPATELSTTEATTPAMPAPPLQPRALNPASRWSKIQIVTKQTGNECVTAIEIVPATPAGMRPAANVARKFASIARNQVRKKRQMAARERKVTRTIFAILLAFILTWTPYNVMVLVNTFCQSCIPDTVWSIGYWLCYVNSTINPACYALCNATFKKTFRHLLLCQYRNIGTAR
M5 PAM = positive allosteric modulators of human muscarinic M5 receptor; 360,000 tested, 0.3% active; activation, % at 3 µM; CHO-K1 hM5, Fluo-8 calcium, ACh EC20 PAM; 0% = ACh EC20, 100% = ACh EC100;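 active = activation above the run cutoff, the mean activation of all test compounds plus 3 SD, cut at about 18% in these data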
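Measured by: Fluo-8 calcium fluorescence; material: human M5 receptor in CHO-K1 cells; schedule: Post-acetylcholine fluorescence recording 140 s; benchmarks: low control EC20 acetylcholine (0%), high control EC100 acetylcholine (100%); read-out: Max/basal fluorescence ratio as % of EC20–EC100 ACh window; compound: single dose, 3 µM nominal final test concentration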
CHRM4 antagonist = antagonists of human muscarinic M4 receptor (CHRM4); CHO-hM4 cells, ACh EC80, Fluo-8 calcium fluorescence; inhibition, % at 3 µM; 360,000 tested, 0.73% active;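 active = inhibition above its plate's cutoff, the mean inhibition of sample wells plus 3 SD, cut at about 27% in these data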;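 note: 0% = acetylcholine EC80 with DMSO and 100% = DMSO without agonist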
CHRM5 antagonist = antagonists of human muscarinic M5 receptor (CHRM5); P08912; CHO-hM5 cells, Fluo-8 calcium fluorescence, ACh EC80; inhibition, % at 3 µM; 360,000 tested, 0.59% active; AID 624040;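 active = inhibition above a per-plate cutoff, the mean of that plate's test compounds plus 3 SD, cut at about 27% in these data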;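 note: 0% = acetylcholine EC80 with DMSO and 100% = DMSO without agonist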
CHRM4 PAM = CHRM4 positive allosteric modulation; activation, % at 3 µM; AID 624126; CHO-K1 hM4/Gqi5, Fluo-8 calcium fluorescence, ACh EC20; 0% = ACh EC20, 100% = maximal ACh; 360,000 tested, 0.4% active; P08173;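 active = activation above its plate's cutoff, the mean activation of sample wells plus 3 SD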
M5 ag = agonists of human muscarinic M5 receptor (CHRM5). CHO-K1 hM5 cells, Fluo-8 calcium fluorescence; 0% DMSO wells, 100% maximal acetylcholine response. P08912. 360,000 tested, 0.19% active. activation, % at 3 µM. AID 624037;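 active = activation above the run's mean over test compounds plus 3 SD, cut at about 23% in these data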;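 note: signal is peak over basal fluorescence ratio across the kinetic read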
* marks the source's active call; other numbers are inactive results. In the library only some 1.8% were active in any assay of this set; here they are far more common.

SMILES	CHRM4 agonist	M5 PAM	CHRM4 antagonist	CHRM5 antagonist	CHRM4 PAM	M5 ag
CCOC(=O)C1=C(C)N(CCO)C(=O)NC1c1ccccc1 (centres undefined)	-0.2	19.5*	-5.5	-1.6	8.6	1.4
O=C(NCC(c1ccco1)N1CCc2ccccc2C1)C(=O)Nc1ccc(F)cc1F (centres undefined)	4.5	-12.8	-0.2	9.9	-0.4	-0.7
COc1ccc([C@H]2C(C#N)=C([S-])N[C@](C)(O)[C@@H]2[n+]2ccccc2)cc1	1.3	-19.1	40.4*	-3.6	-15.5	-18.4
Cc1n[nH]c(C)c1CCCCOc1ccccc1[N+](=O)[O-]	13.2	-23.5	13.0	34.5*	-13.2	-6.4
O=C(O)c1cccc(S(=O)(=O)NCCC(c2ccccc2)c2ccccc2)c1	1.4	11.8	-25.9	0.5	23.0*	-6.5
O=c1[nH]c(C2CCN(S(=O)(=O)c3ccc4c(c3)OCCO4)CC2)nc2c1nnn2Cc1cccc(F)c1	1.1	1.4	79.2*	9.4	-22.6	-4.4
CC(C)Cc1ccc(C(C)C(N)=NCCc2ccccc2)cc1 (centres undefined)	12.9	-2.3	4.1	6.2	-15.5	-5.0
O=C(c1ccc(-c2nc3ccccc3s2)o1)N1CCN(c2ccccc2O)CC1	9.2	-17.5	-0.6	33.9*	-4.8	-5.0
O=C(NCc1ccccc1Cl)C(=O)c1cn(CC(=O)N2CCOCC2)c2ccccc12	8.1	23.1*	-13.0	19.6	2.4	12.7
c1ccc(CSc2cc3ccccc3[nH]2)cc1	-1.5	-4.1	-4.2	12.2	-2.7	-5.5
C[C@H](CO)N1C[C@H](C)[C@@H](CN(C)S(=O)(=O)c2ccccc2)Oc2ccc(NS(=O)(=O)c3cn(C)cn3)cc2C1=O	0.2	1.1	-7.2	-1.9	-2.8	-1.1
O=C(Nc1ccc2c(c1)OCO2)c1csc([C@@H]2O[C@H](CO)[C@H](O)[C@H](O)[C@H]2O)n1	0.5	0.8	0.0	0.5	4.3	0.2
O=C(N/N=C/c1ccc(OCc2ccc(F)cc2)cc1)c1ccccc1	1.6	5.9	-6.7	-12.7	19.8*	-1.5
Cc1cc(C(=O)CSc2nc3ccc(Cl)cc3[nH]2)c(C)n1C	1.9	2.4	2.3	3.9	3.2	-0.1
O=C1C2C3c4ccccc4C(c4ccccc43)C2C(=O)N1Cc1ccccn1 (centres undefined)	5.8	-4.6	-8.2	11.8	-1.4	-1.1
CC(=O)Nc1c(O)nc(SCC(=O)Nc2cccc(C)c2)[nH]c1=O	2.1	0.6	-3.1	0.6	41.6*	3.9
CC(C)(C)C(O)(CC#CCN1CCCC1)c1ccccc1 (centres undefined)	1.3	-32.9	22.0	34.3*	-22.4	-13.0
COc1ccccc1CNS(=O)(=O)c1c(C(=O)N2CCCC2)c(C)n(C)c1C	0.2	-10.9	1.3	23.4	-4.1	-1.6
FC(F)(F)Oc1ccccc1C(c1nnnn1-c1ccc2c(c1)OCCO2)N1CCN(C/C=C/c2ccccc2)CC1 (centres undefined)	-0.2	-15.7	-6.0	8.5	-0.4	-2.8
CCOC(=O)C1=C(C)N(CC(C)C)C(=O)C1	1.7	0.6	-10.0	6.5	22.2*	1.6
Cc1c(C(=O)O)sc(=S)n1-c1ccccc1	1.8	-0.6	-4.8	10.6	19.7*	-0.1
Cc1ccc2c(c1)C(=O)C(=O)N2Cc1ccc(F)cc1	1.6	5.9	-2.2	14.3	1.3	21.1
O=C(O)c1ccc(N/N=C/c2cccc(F)c2)cc1	5.1	-4.8	-3.0	4.7	2.8	2.3
Cc1ccc(NC(=O)COC(=O)CC2CCCC2)cc1Cl	1.4	22.7*	-12.9	-0.5	17.9	-3.2
COc1ccc(-c2cc(C(N)=O)nc(N3CCCCCC3)n2)cc1	-0.8	11.7	-5.0	-13.9	27.8*	-4.3
SMILES	CHRM4 agonist	M5 PAM	CHRM4 antagonist	CHRM5 antagonist	CHRM4 PAM	M5 ag
CCN=C(NCC)SC1CC(=O)N(c2ccc(OC)cc2)C1=O (centres undefined)	30.0	-22.0	19.3	16.7	-9.5	7.4
CC(Oc1ccc(Br)cc1)C(=O)NCC1(N2CCCCC2)CCCCC1 (centres undefined)	0.5	-4.5	-4.8	10.1	2.5	-6.1
CCCc1nc2n[nH]c(N)c2c2c1CCC2	-0.1	-0.2	-6.2	-5.8	0.6	2.9
Cc1cc(SCC(=O)N2CCN(C(=O)c3ccco3)CC2)c(C)cc1Br	5.1	-5.8	5.6	12.6	1.5	-3.9
CC(C)CN(Cc1c(O)ccc2c3c(c(=O)oc12)CCC3)CC(C)C	-0.6	6.0	28.1*	-9.7	-30.3	-1.9
Cc1cc(C)c(NC(=S)NC(NC(=O)c2ccccc2)C(Cl)(Cl)Cl)c(C)c1 (centres undefined)	7.3	15.6	6.6	27.0*	-0.6	4.7
O=S(=O)(c1ccc(Br)cc1)N1CCCc2ccccc21	-1.3	-4.4	13.3	3.4	-5.8	-0.9
O=C1C=C(O)CC2(CCCCC2)C1	1.0	-0.7	-5.4	-6.6	8.1	4.5
CC(C)c1[nH]nc2c1C1(CCN(Cc3ccccc3)CC1)C(C#N)=C(N)O2	3.2	1.1	32.2*	1.6	14.2	-2.9
CC(CCc1ccc(O)cc1)N1CCC(Oc2ccc(C(=O)N3CCCC3)cc2)CC1 (centres undefined)	0.2	-13.6	20.5	13.1	-14.8	-7.4
Cc1nn(-c2ccccc2)c(C)c1C(=O)OCC(=O)N1c2ccccc2NC(=O)C1(C)C	16.8	-21.2	32.7*	21.9	-15.2	8.1
NC1=NC[C@H](Cc2ccc(O)cc2)N1CCC12CC3CC(CC(C3)C1)C2	2.2	-8.5	46.4*	7.3	-18.5	-11.7
O=C(NCCC(=O)N1CCN(S(=O)(=O)c2ccccc2F)CC1)Nc1ccccc1	0.3	-1.2	-0.2	4.9	16.3	1.0
COc1ccc(C2=NOC(Cn3nc(C(=O)NCC4CC4)cc3-c3ccccc3)C2)cc1 (centres undefined)	23.0	-36.9	29.4*	26.0	-3.7	-4.1
COc1ccc(OC)c2c1nc1n2CCS1	0.8	5.4	-11.9	-4.3	19.2	-1.9
CC1(C(=O)Nc2ccc3c(c2)OCCO3)CN(S(C)(=O)=O)CC(=O)N1CCCN1CCOCC1 (centres undefined)	1.9	2.1	-0.1	-5.6	3.7	1.9
CS(=O)(=O)c1ccc(Cl)c(NC(=O)CNC(=O)c2ccc3c(c2)OCO3)c1	0.7	-7.1	-10.7	20.0	2.8	-4.5
COc1ccc(-c2csc3nc(C)n(-n4cccc4)c(=O)c23)cc1	-2.8	9.9	-1.5	-3.8	3.4	-3.3
CCCCNC(=S)NCC(c1ccccc1)c1c[nH]c2ccccc12 (centres undefined)	2.2	-14.1	0.0	18.3	-7.3	-7.0
CC(=O)N1CCN(C(=O)c2ccc(OC3CCN(CCc4ccccc4)CC3)cc2)CC1	0.3	-7.0	10.8	17.2	-10.9	-8.7
